Source: PubChem (several laboratories)
M1 antag – antagonists of rat M1 muscarinic receptor | P08482 | CHO-M1 cells, Fluo-4 calcium, ACh EC80 antagonist mode; hits give low values | B-score at 10 µM | 3.4% of 64,000 active | AID 628;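 active means calcium fluorescence response, raw or row-and-column corrected B-score, differing from the plate sample mean either way at a set confidence level, mostly lower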
JNK3 blocker – inhibitors of human JNK3 kinase; 0.61% of 60,000 active; inhibition, % at 8 µM; purified JNK3 kinase activity, HTS; P53779; in the data active means inhibition above about 17%
S1P1 ag-PAM – activates or potentiates agonism at human S1P1 receptor. 0.57% of 56,000 active. activation, % at 9.5 µM. P21453. S1P1 CRE-bla cells, forskolin, beta-lactamase FRET, potentiator mode; S1P1 agonist co-added at EC20, 2 nM; 100% = saturating reference agonist, 0% = basal;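 active means activation above a cutoff set at the mean activation of all tested compounds plus 3 SD, cut at about 54% in these data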;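 further: forskolin at 4 µM as EC80 and the EC20 agonist is SEW2871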
Target sequence (P21453 whole entry, looked up): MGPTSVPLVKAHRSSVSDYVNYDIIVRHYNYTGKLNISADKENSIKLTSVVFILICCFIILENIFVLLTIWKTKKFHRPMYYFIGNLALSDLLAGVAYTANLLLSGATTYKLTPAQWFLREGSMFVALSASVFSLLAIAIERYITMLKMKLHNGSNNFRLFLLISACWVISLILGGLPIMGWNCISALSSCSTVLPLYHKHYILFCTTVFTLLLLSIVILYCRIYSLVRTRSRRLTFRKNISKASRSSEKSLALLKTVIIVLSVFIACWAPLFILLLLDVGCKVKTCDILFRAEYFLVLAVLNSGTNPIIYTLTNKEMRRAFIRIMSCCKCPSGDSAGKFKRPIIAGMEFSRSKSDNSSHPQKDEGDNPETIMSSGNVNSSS
Jurkat tox 60K – reduces viability or proliferation of Jurkat cells; Jurkat E6.1 viability, ATP luminescence, 48 h; inhibition, % at 4 µM; 1.2% of 56,000 active; AID 463;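 active means inhibition above the mean inhibition of all tested compounds plus 3 SD, cut at about 28% in these data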
S1P3 ag – agonists of human S1P3 receptor. Q99500. S1P3 NFAT-BLA reporter cells, agonism, FRET ratio; relative to 1 µM S1P, basal subtracted. activation, % at 4.5 µM. 0.1% of 60,000 active;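 active means activation above the screen-wide mean plus 3 SD, cut at about 4.5% in these data, passing the limit was not always enough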
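material = human S1P3 NFAT-BLA reporter CHO cells | schedule = 4 h compound at 37 °C, 2 h substrate at RT | measured by = fluorescent BLA substrate, ex 405 nm, em 460/535 nm ratio | controls = 1 µM S1P reference | replication = primary once, confirmation triplicate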
M1 ag – agonists of M1 muscarinic receptor; CHO-M1 cells, Fluo-4 calcium fluorescence, agonist mode; hits give high values; 3% of 64,000 active; B-score at 10 µM;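 active means fluorescence rise, raw or as B-score row- and column-corrected plate score, outside the 99.7% band of its plate's samples, either direction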
M1 antag conf – M1 muscarinic receptor (rat) antagonism, confirmed. shares compounds with M1 antag. CHO-M1 cells, Fluo-4 calcium, ACh EC80 antagonism; hits give low values. calcium response (max-min fluorescence) at 10 µM. 43% of 1,700 active. AID 677;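 active means calcium response below the same-plate mean of wells given acetylcholine alone at its 80%-effect dose, minus 3 SD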
mGluR4 antag – mGluR4 (human) activity, M1 antagonist secondary assay; shares compounds with M1 antag; CHO-mGluR4 calcium flux, Fluo-4 fluorescence, glutamate EC80; hits give low values; fluorescence response (max-min) at 10 µM; 0.9% of 1,700 active; AID 678;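 active means fluorescence response below the plate's average for near-maximal glutamate wells, less 3 SD of those wells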;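 further: raw unnormalized fluorescence span taken in the window right after glutamate addition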
Each line names hits and unclear results; the compound was inactive in the other large screens (follow-up assays come after a bar, where shown). A selection: hits, their analogues and other compounds. The true share with any hit is near 7.4%.

Cc1cccn2c(=O)c3cc(C(=O)NCc4cccnc4)c(=N)n(C(C)C)c3nc12	M1 antag -2.53 (no result: JNK3 blocker, S1P1 ag-PAM, Jurkat tox 60K, S1P3 ag) | M1 antag conf inactive | mGluR4 antag inactive
Cn1cnnc1SCc1ccc(C(=O)n2ncc(C#N)c2N)cc1	M1 antag -3.6 | M1 antag conf inactive | mGluR4 antag inactive
COc1ccc(/C(CC2(O)C(=O)Nc3ccccc32)=N\O)cc1 (stereo not drawn)	M1 antag -2.5 | M1 antag conf inactive | mGluR4 antag inactive
COc1ccccc1-c1noc(-c2ccco2)n1	none
O=C(Nc1ccc(Br)c(Cl)c1)C1CC1	M1 antag -6.2 (no result: S1P1 ag-PAM) | M1 antag conf inactive | mGluR4 antag inactive
CCS(=O)(=O)CCSc1nc2ccccc2o1	none (no result: S1P1 ag-PAM)
CN(C)C(CNc1nnnn1-c1ccccc1)c1ccco1 (stereo not drawn)	M1 antag -0.786 | M1 antag conf inactive | mGluR4 antag inactive
CCc1ccc2nc(NC3=NCN(CCCN4CCOCC4)CN3)nc(C)c2c1	M1 antag -3.7 | M1 antag conf 344 | mGluR4 antag inactive
Cc1c(C)n(C(=O)CSc2ncn[nH]2)c2ccccc12	none
O=C(NCCN1CCOCC1)C1CCN(c2nc3ccccc3o2)CC1	M1 antag -2.2 | M1 antag conf 458 | mGluR4 antag inactive
CC(=O)N1CCCc2cc(S(=O)(=O)NC(C(=O)NCc3ccc(C)cc3)C(C)C)ccc21 (stereo not drawn)	none
CCOc1cc(-c2nc(-c3ccc(OC)cc3)no2)cc(OCC)c1OCC	none
O=C(NCc1cccs1)c1nc2c(nnn2Cc2ccc(F)cc2)c(=O)[nH]1	none (no result: M1 antag, M1 ag)
O=C(Nc1nc(-c2ccc(S(=O)(=O)N3CCCC3)cc2)cs1)C1COc2ccccc2O1 (stereo not drawn)	M1 antag -8.7 | M1 antag conf inactive | mGluR4 antag inactive
CCCC1=C(C(=O)OCC)C(c2ccc(N(C)C)cc2)n2ncnc2N1 (stereo not drawn)	none
Cc1cc(C(=O)N2CCN(C(c3ccccc3)c3ccccc3)CC2)no1	M1 antag -3.02, S1P1 ag-PAM 69.4 | M1 antag conf 301 | mGluR4 antag inactive
O=C1CCCc2sccc2N1	none
N#CC1=C(N)Oc2cc(O)ccc2C1c1ccncc1 (stereo not drawn)	none
CCOC(=O)N1CCN(C(=O)C2CCC(CNS(=O)(=O)c3ccc(Cl)cc3)CC2)CC1 (stereo not drawn)	M1 antag -2.9 | M1 antag conf inactive | mGluR4 antag inactive
O=C(COc1ccc(Cl)cc1)NC1CCSC1=O (stereo not drawn)	none
Cc1ccc2c(c1)NC(=O)C(CC(=O)NCCN(CC(C)C)CC(C)C)O2 (stereo not drawn)	M1 antag -5.6 | M1 antag conf 305 | mGluR4 antag inactive
CSc1nnnn1-c1cccc(O)c1	none (no result: S1P1 ag-PAM)
COc1cc2c(cc1OC)C(c1ccccc1O)N(C1CC(=O)N(c3ccccc3)C1=O)CC2 (stereo not drawn)	none
Cc1ccc2nc(NC3=NCN(Cc4ccc5c(c4)OCO5)CN3)nc(C)c2c1	M1 antag -4.2 | M1 antag conf 90 | mGluR4 antag inactive
CC(C)n1c(=N)c(C(=O)NCCc2ccccc2)cc2c(=O)n3ccccc3nc21	M1 antag -4.05, S1P3 ag 6.3 | M1 antag conf 445 | mGluR4 antag inactive
Cc1ccc2c(c1)NC(=O)C(CC(=O)Nc1ccc(CN3CCC(C)CC3)cc1)O2 (stereo not drawn)	M1 antag -9.3 | M1 antag conf 14 | mGluR4 antag inactive
CCCCNS(=O)(=O)c1ccc2nc(SCC(=O)Nc3sccc3C#N)[nH]c2c1	M1 antag -3.1 | M1 antag conf inactive | mGluR4 antag inactive
COCCCn1c(C2CCCCC2)nc2oc3cc(OC)ccc3c(=O)c2c1=O	none
COc1ccc(NC(=O)CCCn2c(=O)[nH]c3ccccc3c2=O)cc1	none
